KCNQ1 inh – inhibitors of human KCNQ1 channel, primary screen, cell-based, thallium flux, high-throughput | 310,000 tested, 1.3% active | AID 2642, 2010 | Potassium voltage-gated channel subfamily KQT member 1 (Homo sapiens), P51787 | CHO-K1 KCNQ1, FluxOR thallium flux fluorescence; active compounds read high | B-score at 10 µM;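 active means compounds whose thallium flux B-score, printed positive for inhibition, exceeds three library SD while starting fluorescence stays within three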;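 further: channel opened by potassium depolarization with thallium stimulus after 20 min compound exposure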
Target sequence (P51787 whole entry, looked up): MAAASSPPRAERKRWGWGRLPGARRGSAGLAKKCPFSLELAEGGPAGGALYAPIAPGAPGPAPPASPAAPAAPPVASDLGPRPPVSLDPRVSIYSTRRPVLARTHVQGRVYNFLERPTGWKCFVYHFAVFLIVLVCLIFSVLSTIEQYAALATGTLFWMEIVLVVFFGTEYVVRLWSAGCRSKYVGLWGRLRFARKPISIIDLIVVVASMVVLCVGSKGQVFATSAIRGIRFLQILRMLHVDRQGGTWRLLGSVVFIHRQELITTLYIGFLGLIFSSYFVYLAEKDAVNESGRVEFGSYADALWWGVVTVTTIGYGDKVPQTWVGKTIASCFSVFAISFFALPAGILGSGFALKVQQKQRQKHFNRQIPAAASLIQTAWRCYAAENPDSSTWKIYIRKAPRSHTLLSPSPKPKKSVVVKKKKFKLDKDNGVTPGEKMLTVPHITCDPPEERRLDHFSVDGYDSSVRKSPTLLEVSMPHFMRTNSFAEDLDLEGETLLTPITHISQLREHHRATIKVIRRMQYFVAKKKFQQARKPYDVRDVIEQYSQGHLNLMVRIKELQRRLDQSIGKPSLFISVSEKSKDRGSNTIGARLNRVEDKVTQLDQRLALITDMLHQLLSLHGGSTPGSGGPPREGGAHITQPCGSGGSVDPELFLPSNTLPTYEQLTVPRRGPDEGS
hERG protect – hERG rescue from dofetilide block, primary screen, cell-based, CHO-hERG, FluxOR thallium flux, dofetilide IC70; Voltage-gated inwardly rectifying potassium channel KCNH2 (Homo sapiens), Q12809; dofetilide IC70 present; activation (rescue from dofetilide block), less the hit threshold, % at 10 µM; 310,000 tested, 0.51% active;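 active means activation above the mean of controls blocked by dofetilide plus 5 SD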;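 further: thallium influx through hERG after potassium depolarization seen as dye fluorescence rise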
Cl transport mod – KCC2 cotransporter modulators, thallium flux, primary screen, cell-based, HEK293 KCC2, FluoZin-2 fluorescence, MLSMR | Solute carrier family 12 member 5 (Homo sapiens), Q9H2X9 | KCC2 cells, thallium flux FluoZin-2 fluorescence | B-score of Tl+ flux slope (higher = more flux/activation; lower = inhibition) at 10 µM | 190,000 tested, 2.2% active;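 active means thallium flux slope and its plate-corrected score both differing from the plate sample mean at a set confidence after two filtering rounds, in either direction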;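 further: slope of fluorescence scaled to starting intensity during 10 to 20 s after thallium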
Mot1-301 SUMO – yeast Mot1-301 growth rescue at high temperature, primary screen, SUMOylation pathway inhibitor project, S. cerevisiae, ATP luminescence, 38.5C; S. cerevisiae Mot1-301 growth rescue; percent above DMSO median, 100 means doubled; growth rescue, % at 18.8 µM; 320,000 tested, 1% active;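 active means every valid replicate shows activation above 250% relative to neutral control wells; inactive means the rest, any valid replicate at or below 250%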;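 further: OY570 slx delta 5 strain wells were the positive control but not used for scaling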
KCNQ1 act – potentiators or activators of KCNQ1 channel, primary screen, cell-based, thallium flux, high-throughput; 310,000 tested, 0.35% active; CHO-K1 KCNQ1, thallium flux FluxOR fluorescence; active compounds read high; B-score at 10 µM;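 active means fluorescence ratio B-score, a plate-corrected score, at least three library SD, with initial intensity B-score within 5 SD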
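Doses: Single concentration per compound, DMSO matched to controls | Test system: KCNQ1-transfected CHO-K1 cells | Timing: 90 min dye loading and 20 min compound exposure, both at room temperature | Measured by: Kinetic FluxOR thallium fluorescence, 10-s 1-Hz baseline, 110-s post-stimulus read | Medium: Assay buffer with matched DMSO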
AI-2 QS mod – Vibrio harveyi AI-2 quorum sensing modulators, primary screen, JMH597 strain, luminescence/OD600 ratio; AID 2094, 2009; activity change, % at 7.5 µM; Vibrio harveyi JMH597 AI-2 luminescence/OD600 ratio, 9 h; active compounds read low; strain lacks LuxN and CqsS sensors; 0 = neutral-control median; 300,000 tested, 0.4% active; in the data active means activity change below about -75%, passing the limit was not always enough; inconclusive means no clear call, values can overlap the other calls;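 further: luminescence divided by OD600 gain over 9 h not by final OD600 alone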
KCC2 sec1 – KCC2 modulators in sodium-free buffer, confirmation, cell-based, HEK293 KCC2, thallium flux, secondary assay | shares compounds with Cl transport mod | FluoZin2 fluorescence; active compounds read high | normalised thallium flux (F/F0 slope) at 10 µM | 3,700 tested, 15% active | AID 1713, 2009;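 active means thallium flux slope above the same plate's solvent-only control mean plus 3 SD; inconclusive means the two replicate wells disagree; inactive means no significant difference from solvent-only control wells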
KCC2 bumet counter – thallium flux persisting under bumetanide in KCC2 cells, confirmation, counter-screen for KCC2 modulator project, cell-based, HEK293 KCC2, FluoZin2, secondary assay 3 | AID 1714, 2009 | normalized thallium flux at 10 µM | 3,700 tested, 49% active | HEK293-KCC2 + bumetanide/ouabain; active compounds read high | shares compounds with Cl transport mod;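 active means thallium entry rate above the same plate's blocked-transporter control wells by more than 3 SD; inconclusive means the two repeat wells disagree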;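 further: raw slope of fluorescence over initial fluorescence between 10 and 20 s after thallium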
KCC2 sec2 – KCC2 modulators without ouabain present, confirmation, cell-based, HEK293 KCC2, thallium flux, FluoZin2, secondary assay 2; shares compounds with Cl transport mod; thallium flux FluoZin2 fluorescence; actives lie on both sides; F/F0 rise rate, 10–20 s post-thallium; normalized thallium flux at 10 µM; 3,700 tested, 23% active; AID 1715, 2009;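 active means thallium flux slope more than 3 SD above or below the plate's solvent-only control mean, mostly below; inconclusive means the two repeat wells disagreed; inactive means no significant shift from solvent-only controls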;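 further: raw slope with 0.1% DMSO as baseline and bumetanide as block control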
HEK293 Tl flux – thallium flux modulation in parental HEK cells, confirmation, counter-screen for KCC2 modulator project, cell-based, counterscreen 1. thallium flux rate (normalised fluorescence) at 10 µM. AID 1716, 2009. 3,700 tested, 46% active. shares compounds with Cl transport mod. HEK293 parental cells, thallium flux FluoZin2, ouabain; baseline-ratio fluorescence slope, 10–20 s after thallium;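 active means thallium flux rate significantly above the same plate's solvent-only control wells, beyond their mean plus 3 SD; inconclusive means the two replicate wells gave conflicting results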
KCC2 ouabain – KCC2 inhibitors and activators, ouabain retest, confirmation, HEK-KCC2 cells. raw Tl+ flux slope (below DMSO = inhibition, above = activation) at 10 µM. AID 1717, 2009. HEK293-KCC2, thallium flux FluoZin2 fluorescence; bidirectional: low = inhibitor, high = activator. 3,700 tested, 48% active. shares compounds with Cl transport mod;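 active means thallium flux slope beyond 3 SD from same-plate DMSO control mean in most replicates, usually higher, sometimes lower; inconclusive means repeat tests gave conflicting results; inactive means no significant difference from controls in most replicates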;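 further: slope of initial-normalized fluorescence between seconds 10 and 20 after thallium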
HEK293 Tl flux2 – native HEK Tl+ uptake effects, second counter-screen – HEK cells, counterscreen 2, counter-screen for KCC2 modulator project, confirmation | shares compounds with Cl transport mod | HEK293 parental, thallium flux FluoZin-2 fluorescence slope | thallium flux slope at 10 µM | 3,700 tested, 33% active | AID 1718, 2009;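 active means thallium flux slope above the same plate's solvent-control mean plus 3 SD in both duplicate wells; inconclusive means duplicate wells that disagreed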;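 further: run without ouabain in cells lacking the KCC2 cotransporter; slope of fluorescence scaled to its starting value between 10 and 20 s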
The depositor's hits bear a star; i = inactive; ? = inconclusive; nt = not tested or not shown. Rows were chosen to be rich in hits. Some 4.2% of all compounds tested hit in one or more screens of this group.

SMILES	KCNQ1 inh	hERG protect	Cl transport mod	Mot1-301 SUMO	KCNQ1 act	AI-2 QS mod	KCC2 sec1	KCC2 bumet counter	KCC2 sec2	HEK293 Tl flux	KCC2 ouabain	HEK293 Tl flux2
S=c1nc(Cc2ccc(Cl)cc2)[nH]c2ccccc12	i	4.0	66.6*	1.7	43*	17.2	0.0529*	0.153*	0.0437*	0.0985*	0.0848*	0.0435*
O=C(NNC(=S)Nc1cccc(Cl)c1)c1ccccc1OC(F)F	9*	-15.3	6.39*	-5.4	i	29.0	0.0104	0.0332*	0.0342	0.0168*	0.0355*	0.0124*
COCCNC(=S)NC(=O)c1ccc(C(C)(C)C)cc1	i	-12.7	8.36*	1.8	i	13.5	0.00975	0.0246*	0.03	?	0.0192	0.0106
CC(C)(C)c1oc(C(=O)O)cc1CN1CCOCC1	i	-3.0	-0.0255	-12.1	i	4.4	nt	nt	nt	nt	nt	nt
COCCNC(=O)CC(c1ccccc1)c1ccccc1	i	-5.3	1.11	-6.8	i	2.3	nt	nt	nt	nt	nt	nt
O=C(CCSc1ccccc1)Nc1nccs1	i	-5.3	-1.55	-7.4	i	24.4	nt	nt	nt	nt	nt	nt
COc1cccc(C(=O)Nc2nnc(-c3cccs3)o2)c1	i	-9.7	5.31*	5.5	i	-84.0*	0.00652	0.0228*	0.0337	0.018*	0.029*	0.0164*
CCOC(=O)N1CCN(C(=O)Cc2ccccc2OC)CC1	i	-10.8	nt	243.9	i	12.6	nt	nt	nt	nt	nt	nt
OCC1=C[C@@H](O)[C@@H]2C=CO[C@@H](O[C@@H]3O[C@H](CO)[C@@H](O)[C@H](O)[C@H]3O)[C@H]12	nt	nt	nt	-17.2	nt	nt	nt	nt	nt	nt	nt	nt
CC(C)Cn1c(N)c(C(=O)CSc2ncnc3sc4c(c23)CCCC4)c(=O)n(C)c1=O	i	-0.9	7.94*	-24.9	i	22.5	0.0177	0.0141*	0.0312	0.0137*	0.0213*	0.0138*
O=C(Cc1ccccc1)N/N=C/c1cc(Br)cc(Br)c1O	i	-6.8	nt	30.0	i	18.1	nt	nt	nt	nt	nt	nt
Cc1ccc(S(=O)(=O)NC(C)C(=O)OCC(=O)N(C)c2ccccc2)cc1 (configuration not stated)	nt	nt	nt	9.6	nt	nt	nt	nt	nt	nt	nt	nt
CN(C(=O)CSc1nc2[nH]ncc2c(=O)[nH]1)c1ccccc1	i	-6.8	nt	2.9	i	10.5	nt	nt	nt	nt	nt	nt
CCN(CC)c1ccc(CNCc2cccs2)cc1	i	-12.0	0.154	2.9	i	14.4	nt	nt	nt	nt	nt	nt
O=C(CCc1nnc(COc2ccccc2)o1)NCc1ccccc1C(F)(F)F	i	-8.3	-3.19*	847.5	i	2.4	0.00739	0.00627	0.0359	0.00389	0.0167*	0.0109
CCOC(=O)C1=C(Cc2ccc(F)cc2)C(=O)c2ccccc2C1=O	i	-14.3	-0.0655	-16.1	i	1.8	nt	nt	nt	nt	nt	nt
COc1ccc(CNC(=S)NC(C)CCc2ccccc2)cc1 (configuration not stated)	i	-12.8	-4.88*	5.3	i	25.2	0.00532*	?	?	0.00582*	0.0132*	0.00983
C/C(=N\NC(=S)Nc1ccccc1C)c1cc2ccccc2o1	i	-6.9	40.3*	0.3	i	8.6	0.00798	0.0473*	0.0475*	0.0431*	0.0518*	0.0346*
Cc1nn(Cc2ccccc2)c(C)c1NC(=O)c1noc2c1CCc1ccccc1-2	i	-16.5	-4.7*	31.8	i	15.4	0.00981	?	0.0347	0.00782	?	0.0112
COC(=O)C1CCN(S(=O)(=O)c2ccc(NC(C)=O)cc2)CC1	i	-5.0	-0.199	-6.4	i	7.1	nt	nt	nt	nt	nt	nt
Cc1ccc(NC(=S)NNc2ccc([N+](=O)[O-])cc2S(=O)(=O)Nc2ccccc2C(=O)O)cc1C	i	-11.2	-6.13*	6.5	i	11.9	0.00685	0.00468	0.0246*	?	0.0117*	?
COc1ccc(N/C(N)=N/c2nc(CSc3ccc(C)cc3)cc(=O)[nH]2)cc1	i	-2.8	nt	162.5	i	11.0	0.0147	0.00404	0.0309	0.00761	0.0153	0.0108
CC(C)(C)c1ccc(C(=O)NCC(=O)OCC(=O)N2CCCC2)cc1	nt	nt	nt	2.3	nt	nt	nt	nt	nt	nt	nt	nt
Cc1ccc(NC(=O)/C(=C\C=C\c2ccccc2)NC(=O)c2ccccc2)cc1	i	-7.5	-4*	1.6	i	9.5	?	0.00559	0.0304	0.00643	0.0135*	0.0104
C/C(=N\NC(=S)Nc1c(C)cccc1C)c1cc2ccccc2o1	i	1.7	8.64*	321.9*	i	15.5	0.00639	0.0115*	0.0309	0.0173*	?	0.0129*

Compound activity: PubChem, several laboratories
